From ChEMBL document CHEMBL5712899, “WDR5 supports colon cancer cells by promoting methylation of H3K4 and suppressing DNA damage” (2018)
The source made the active and inactive calls. The rule behind the calls is not given here.

Columns and labels:
[1] = system: RKO; experiment: Cytotoxicity against human RKO cells assessed as decrease in cell viability at 10 uM measured after 72 hrs by Alamar Blue assay; type: functional, cell-based
In short: (§1)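 Cells grown in DMEM with 10% FBS and treated 72 h with compound diluted 1:1000 from 10 mM DMSO stock (final 0.1% DMSO, vehicle control). alamarBlue added at 100 μL per mL medium for 1–3 h at 37 °C, then fluorescence read. Values background-subtracted against cell-free wells and normalized to control set to 1. Shown ± SD; unpaired two-sided t-test.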

[2] = system: HCT-116; experiment: Cytotoxicity against human HCT-116 cells assessed as decrease in cell viability at 10 uM for 72 hrs by Alamar Blue assay; type: functional, cell-based; in short: as §1
[3] = system: SW-620; experiment: Cytotoxicity against human SW620 cells assessed as reduction in cell viability at 10 uM for 72 hrs by Alamar Blue assay relative to control; type: functional; in short: as §1
[4] = system: T84; experiment: Cytotoxicity against human T84 cells assessed as reduction in cell viability at 10 uM for 72 hrs by Alamar Blue assay relative to control; type: functional; in short: as §1
[5] = system: RKO; experiment: Inhibition of colony formation in human RKO cells assessed as decrease in number of colonies at 10 uM incubated for 10 to 14 days; type: functional, cell-based; details: time 10-14 day
In short: (§2)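 Colony assay in 24-well plates with compound for 10–14 days, diluted from 10 mM DMSO stock to a final 0.1% DMSO (vehicle control). Colony number and average colony size quantified per line. Unpaired two-sided t-test.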

[6] = system: T84; experiment: Inhibition of colony formation in human T84 cells assessed as decrease in number of colonies at 10 uM incubated for 10 to 14 days; type: functional, cell-based; details: time 10-14 day; in short: as §2
[7] = system: SW480; experiment: Inhibition of colony formation in human SW480 cells assessed as decrease in number of colonies at 10 uM incubated for 10 to 14 days; type: functional, cell-based; details: time 10-14 day; in short: as §2
[8] = system: SW-620; experiment: Inhibition of colony formation in human SW620 cells assessed as decrease in number of colonies at 10 uM incubated for 10 to 14 days; type: functional, cell-based; details: time 10-14 day; in short: as §2
[9] = system: LoVo; experiment: Inhibition of colony formation in human LoVo cells assessed as decrease in number of colonies at 10 uM incubated for 10 to 14 days; type: functional, cell-based; details: time 10-14 day; in short: as §2
[10] = system: T84; experiment: Inhibition of colony formation in human T84 cells assessed as decrease in colony size at 10 uM incubated for 10 to 14 days; type: functional, cell-based; details: time 10-14 day; in short: as §2
[11] = system: SW-620; experiment: Inhibition of colony formation in human SW620 cells assessed as decrease in colony size at 10 uM incubated for 10 to 14 days; type: functional, cell-based; details: time 10-14 day; in short: as §2
[12] = system: HCT-116; experiment: Inhibition of colony formation in human HCT-116 cells assessed as decrease in colony size at 10 uM incubated for 10 to 14 days; type: functional, cell-based; details: time 10-14 day; in short: as §2
[13] = system: RKO; experiment: Inhibition of colony formation in human RKO cells assessed as decrease in colony size at 10 uM incubated for 10 to 14 days; type: functional, cell-based; details: time 10-14 day; in short: as §2
[14] = system: LoVo; experiment: Inhibition of colony formation in human LoVo cells assessed as decrease in colony size at 10 uM incubated for 10 to 14 days; type: functional, cell-based; details: time 10-14 day; in short: as §2
[15] = system: SW-620; experiment: Cell cycle arrest in human SW620 cells assessed as increase in G1-phase cell population at 10 uM measured after 48 hrs by propidium iodide staining based flow cytometry; type: functional
In short: (§3)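 Fixed overnight at −20 °C in ice-cold 70% ethanol after collecting adherent and nonadherent cells. Rehydrated in PBS for 15 min at 37 °C, then PI-stained for 8–15 h. Read on an LSR II flow cytometer with cell-cycle modelling for phase percentages. Compound added from 10 mM DMSO stock diluted 1:1000 into pre-warmed medium (0.1% DMSO vehicle control). Unpaired two-sided t-test.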

[16] = system: RKO; experiment: Cell cycle arrest in human RKO cells assessed as increase in G1-phase cell population at 10 uM measured after 48 hrs by propidium iodide staining based flow cytometry; type: functional; in short: as §3
[17] = Inhibition of RBBP5 interaction with flag-tagged human WDR5 expressed in HEK293T cells assessed as endogenous RBBP5 level at 10 uM measured after 5 hrs by co-immunoprecipitation assay relative to control; design: scale not given: the % may be the effect or the level left; details: condition malignant colon neoplasm
[18] = system: HCT-116; experiment: Induction of apoptosis in human HCT-116 cells assessed as viable cells at 10 uM measured after 48 hrs by Annexin V/Propidium iodide staining based flow cytometry (reference value: 62.7%); type: functional; details: read-out: Activity
[19] = system: HCT-116; experiment: Induction of apoptosis in human HCT-116 cells assessed as early apoptotic cells at 10 uM measured after 48 hrs by Annexin V/Propidium iodide staining based flow cytometry (reference value: 19.4%); type: functional
[20] = system: HCT-116; experiment: Induction of apoptosis in human HCT-116 cells assessed as late apoptotic cells at 10 uM measured after 48 hrs by Annexin V/Propidium iodide staining based flow cytometry (reference value: 17.2%); type: functional
[21] = system: HCT-116; experiment: Induction of apoptosis in human HCT-116 cells assessed as necrotic cells at 10 uM measured after 48 hrs by Annexin V/Propidium iodide staining based flow cytometry (reference value: 0.67%); type: functional
[22] = system: SW-620; experiment: Induction of apoptosis in human SW620 cells assessed as viable cells at 10 uM measured after 48 hrs by Annexin V/Propidium iodide staining based flow cytometry (Rvb =84.8%); type: functional; details: read-out: Activity
[23] = system: SW-620; experiment: Induction of apoptosis in human SW620 cells assessed as early apoptotic cells at 10 uM measured after 48 hrs by Annexin V/Propidium iodide staining based flow cytometry (reference value: 4.03%); type: functional
[24] = system: SW-620; experiment: Induction of apoptosis in human SW620 cells assessed as late apoptotic cells at 10 uM measured after 48 hrs by Annexin V/Propidium iodide staining based flow cytometry (reference value: 10.3%); type: functional
[25] = system: SW-620; experiment: Induction of apoptosis in human SW620 cells assessed as necrotic cells at 10 uM measured after 48 hrs by Annexin V/Propidium iodide staining based flow cytometry (reference value: 0.87%); type: functional
[26] = system: RKO; experiment: Induction of apoptosis in human RKO cells assessed as viable cells at 10 uM measured after 48 hrs by Annexin V/Propidium iodide staining based flow cytometry (Rvb =76.1%); type: functional; details: read-out: Activity
[27] = system: RKO; experiment: Induction of apoptosis in human RKO cells assessed as early apoptotic cells at 10 uM measured after 48 hrs by Annexin V/Propidium iodide staining based flow cytometry (reference value: 16.7%); type: functional
[28] = system: RKO; experiment: Induction of apoptosis in human RKO cells assessed as late apoptotic cells at 10 uM measured after 48 hrs by Annexin V/Propidium iodide staining based flow cytometry (reference value: 6.58%); type: functional
[29] = system: RKO; experiment: Induction of apoptosis in human RKO cells assessed as necrotic cells at 10 uM measured after 48 hrs by Annexin V/Propidium iodide staining based flow cytometry (reference value: 0.54%); type: functional

Compound: CN1CCN(c2ccc(-c3cccc(CN4CCOCC4)c3)cc2NC(=O)c2c[nH]c(=O)cc2C(F)(F)F)CC1
- Activity [1]: Active
- Activity [2]: Active
- Activity [3]: 50%
- Activity [4]: 50%
- inhibition [5]: Active
- inhibition [6]: Active
- inhibition [7]: Active
- inhibition [8]: Active
- inhibition [9]: inactive
- inhibition [10]: Active
- inhibition [11]: Active
- inhibition [12]: Active
- inhibition [13]: inactive
- inhibition [14]: inactive
- Activity [15]: Active
- Activity [16]: Active
- Activity [17]: <20%
- viability at 10 µM [18]: 46.1%
- Activity [19]: 22.2%
- Activity [20]: 30.4%
- Activity [21]: 1.36%
- viability at 10 µM [22]: 81.3%
- Activity [23]: 8.01%
- Activity [24]: 10.3%
- Activity [25]: 0.43%
- viability at 10 µM [26]: 68.5%
- Activity [27]: 27%
- Activity [28]: 4.3%
- Activity [29]: 0.18%
